Reference: ChEMBL document CHEMBL1151448, “Comparative antianaerobic activities of doripenem determined by MIC and time-kill analysis” (2008)
Converted amounts (≈) assume the structure as drawn. The source made the active and inactive calls. No cut-off for these calls is given here.

Columns and labels:
[Clostridium] innocuum = Antimicrobial activity against Clostridium innocuum isolated from intra-abdominal infection and pelvic inflammatory disease patients after 48 hrs by agar dilution method; assay type: functional
How it was run: (§1)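 CLSI agar dilution on brucella blood agar supplemented with laked sheep blood, hemin and vitamin K. Inocula of about 1 × 10^5 CFU/spot were applied by Steers replicator, and plates were incubated 48 h at 35°C in an anaerobic glove box. MIC was the concentration giving marked growth reduction versus the anaerobic control plate. QC strains were included each run, and β-lactamase was detected by Cefinase disk.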

Prevotella intermedia = test: Antimicrobial activity against beta lactamase-positive Prevotella intermedia isolated from intra-abdominal infection and pelvic inflammatory disease patients after 48 hrs by agar dilution method; assay type: functional; how it was run: as §1
[1] = system: Bacteroides thetaiotaomicron; test: Bactericidal activity against beta lactamase-positive Bacteroides thetaiotaomicron isolated from intra-abdominal infection and pelvic inflammatory disease patients assessed as bacterial killing at MIC after 24 hrs by time kill analysis; assay type: functional
How it was run: (§2)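 Macrodilution time-kill in prereduced brucella broth with 5% laked horse blood, hemin 5 μg/ml and vitamin K1 1 μg/ml, at final inoculum 10^6–10^7 CFU/ml. […] Viable counts were taken at 6, 12, 24 and 48 h on plates incubated 48 h anaerobically. 99.9% kill was taken as bactericidal.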

[2] = system: Fusobacterium necrophorum; test: Antimicrobial activity against Fusobacterium necrophorum isolated from intra-abdominal infection and pelvic inflammatory disease patients after 48 hrs by agar dilution method; assay type: functional; how it was run: as §1
Finegoldia magna = test: Bactericidal activity against beta lactamase-positive Finegoldia magna isolated from intra-abdominal infection and pelvic inflammatory disease patients assessed as 99.9% bacterial killing at 2 times MIC after 48 hrs by time kill analysis; assay type: functional, organism-based; how it was run: as §2
Fusobacterium nucleatum [3] = test: Antimicrobial activity against beta lactamase-positive Fusobacterium nucleatum isolated from intra-abdominal infection and pelvic inflammatory disease patients after 48 hrs by time kill analysis; assay type: functional
How it was run: (§3)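 The MIC was read by inspecting macrodilution time-kill tubes. Vials held prereduced brucella broth with 5% laked horse blood cells, hemin 5 μg/ml and vitamin K1 1 μg/ml. Final inoculum was 10^6–10^7 CFU/ml, prepared inside the anaerobe chamber. Vials were incubated 48 h at 35°C in a shaking water bath.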

[4] = system: Porphyromonas asaccharolytica; test: Antimicrobial activity against Porphyromonas asaccharolyticus isolated from intra-abdominal infection and pelvic inflammatory disease patients after 48 hrs by agar dilution method; assay type: functional; how it was run: as §1
Prevotella disiens = test: Antimicrobial activity against beta lactamase-positive Prevotella disiens isolated from intra-abdominal infection and pelvic inflammatory disease patients after 48 hrs by agar dilution method; assay type: functional; how it was run: as §1
[5] = system: Bacteroides thetaiotaomicron; test: Antimicrobial activity against beta lactamase-positive Bacteroides thetaiotaomicron isolated from intra-abdominal infection and pelvic inflammatory disease patients after 48 hrs by agar dilution method; assay type: functional; how it was run: as §1
Clostridium perfringens [6] = test: Antimicrobial activity against Clostridium perfringens isolated from intra-abdominal infection and pelvic inflammatory disease patients after 48 hrs by agar dilution method; assay type: functional
How it was run: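 CLSI agar dilution on brucella blood agar supplemented with laked sheep blood, hemin and vitamin K. Inoculum about 1 × 10^5 CFU/spot, applied by Steers replicator. Plates incubated 48 h at 35°C in an anaerobic glove box. MIC is the concentration giving marked growth reduction versus the anaerobic control plate. Standard QC strains included in each run.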

[7] = system: Peptoniphilus asaccharolyticus; test: Antimicrobial activity against Peptoniphilus asaccharolyticus isolated from intra-abdominal infection and pelvic inflammatory disease patients after 48 hrs by agar dilution method; assay type: functional; how it was run: as §1
[8] = system: Prevotella melaninogenica; test: Antimicrobial activity against beta lactamase-positive Prevotella melaninogenica isolated from intra-abdominal infection and pelvic inflammatory disease patients after 48 hrs by agar dilution method; assay type: functional; how it was run: as §1
Clostridium perfringens [9] = test: Bactericidal activity against Clostridium perfringens isolated from intra-abdominal infection and pelvic inflammatory disease patients assessed as bacterial killing at 2 times MIC after 48 hrs by time kill analysis; assay type: functional
How it was run: (§4)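 Time-kill in prereduced brucella broth with 5% laked horse blood cells, hemin and vitamin K1. […] Viable counts taken at 6, 12, 24 and 48 h, plates incubated 48 h anaerobically. Kill scored as 90%, 99% or 99.9%; 99.9% defines bactericidal.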

[10] = system: Paeniclostridium sordellii; test: Antimicrobial activity against Clostridium sordellii isolated from intra-abdominal infection and pelvic inflammatory disease patients after 48 hrs by agar dilution method; assay type: functional; settings: Paraclostridium sordellii; how it was run: as §1
Clostridium cadaveris = test: Antimicrobial activity against Clostridium cadaveris isolated from intra-abdominal infection and pelvic inflammatory disease patients after 48 hrs by agar dilution method; assay type: functional; how it was run: as §1
Fusobacterium varium = test: Antimicrobial activity against Fusobacterium varium isolated from intra-abdominal infection and pelvic inflammatory disease patients after 48 hrs by agar dilution method; assay type: functional; how it was run: as §1
Clostridioides difficile [11] = test: Antimicrobial activity against Clostridium difficile isolated from intra-abdominal infection and pelvic inflammatory disease patients after 48 hrs by time kill analysis; assay type: functional
How it was run: (§5)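 Macrodilution in prereduced brucella broth with 5% laked horse blood cells, 5 μg/ml hemin and 1 μg/ml vitamin K1. Final inoculum 10^6 to 10^7 CFU/ml, prepared inside the anaerobe chamber. Vials incubated 48 h at 35°C in a shaking water bath. MIC read by inspecting the time-kill tubes, alongside an antibiotic-free growth control.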

Bacteroides fragilis [12] = test: Bactericidal activity against beta lactamase-positive Bacteroides fragilis isolated from intra-abdominal infection and pelvic inflammatory disease patients assessed as bacterial killing at 2 times MIC after 48 hrs by time kill analysis; assay type: functional; how it was run: as §2
Prevotella bivia = test: Antimicrobial activity against beta lactamase-positive Prevotella bivia isolated from intra-abdominal infection and pelvic inflammatory disease patients after 48 hrs by agar dilution method; assay type: functional; how it was run: as §1
Clostridium perfringens [13] = test: Antimicrobial activity against Clostridium perfringens isolated from intra-abdominal infection and pelvic inflammatory disease patients after 48 hrs by time kill analysis; assay type: functional; how it was run: as §5
Fusobacterium mortiferum = test: Antimicrobial activity against beta lactamase-positive Fusobacterium mortiferum isolated from intra-abdominal infection and pelvic inflammatory disease patients after 48 hrs by agar dilution method; assay type: functional; how it was run: as §1
Porphyromonas levii = test: Antimicrobial activity against Porphyromonas levii isolated from intra-abdominal infection and pelvic inflammatory disease patients after 48 hrs by agar dilution method; assay type: functional; how it was run: as §1
[14] = system: Bacteroides thetaiotaomicron; test: Antimicrobial activity against beta lactamase-positive Bacteroides thetaiotaomicron isolated from intra-abdominal infection and pelvic inflammatory disease patients after 48 hrs by time kill analysis; assay type: functional; how it was run: as §3
Bacteroides fragilis [15] = test: Antimicrobial activity against beta lactamase-positive Bacteroides fragilis isolated from intra-abdominal infection and pelvic inflammatory disease patients after 48 hrs by agar dilution method; assay type: functional; how it was run: as §1
Fusobacterium nucleatum [16] = test: Antimicrobial activity against beta lactamase-positive Fusobacterium nucleatum isolated from intra-abdominal infection and pelvic inflammatory disease patients after 48 hrs by agar dilution method; assay type: functional; how it was run: as §1
Anaerococcus prevotii = test: Antimicrobial activity against Anaerococcus prevotii isolated from intra-abdominal infection and pelvic inflammatory disease patients after 48 hrs by agar dilution method; assay type: functional; how it was run: as §1
Clostridium perfringens [17] = test: Bactericidal activity against Clostridium perfringens isolated from intra-abdominal infection and pelvic inflammatory disease patients assessed as bacterial killing at MIC after 24 hrs by time kill analysis; assay type: functional; how it was run: as §4
Clostridioides difficile [18] = test: Bactericidal activity against Clostridium difficile isolated from intra-abdominal infection and pelvic inflammatory disease patients assessed as bacterial killing at MIC after 24 hrs by time kill analysis; assay type: functional; how it was run: as §2

C[C@@H](O)[C@H]1C(=O)N2C(C(=O)O)=C(SCCNC=N)C[C@H]12 [IMIPENEM ANHYDROUS]
MIC ([Clostridium] innocuum): 1 µg/mL (≈ 3.34 µM)
MIC50 ([Clostridium] innocuum): 1 µg/mL (≈ 3.34 µM)
MIC50 (Prevotella intermedia): 0.03 µg/mL (≈ 0.1 µM)
MIC90 (Prevotella intermedia): 0.125 µg/mL (≈ 0.418 µM)
Activity [1]: 90%
MIC [2]: ≤ 0.016 µg/mL
MIC50 [2]: ≤ 0.016 µg/mL
MIC90 [2]: 0.25 µg/mL (≈ 0.835 µM)
Activity (Finegoldia magna): inactive
MIC (Fusobacterium nucleatum [3]): 0.016 µg/mL (≈ 0.0534 µM)
MIC [4]: ≤ 0.016 µg/mL
MIC (Prevotella disiens): 0.03 µg/mL (≈ 0.1 µM)
MIC50 (Prevotella disiens): 0.03 µg/mL (≈ 0.1 µM)
MIC90 (Prevotella disiens): 0.125 µg/mL (≈ 0.418 µM)
MIC [5]: 0.25 µg/mL (≈ 0.835 µM)
MIC50 [5]: 0.25 µg/mL (≈ 0.835 µM)
MIC90 [5]: 0.5 µg/mL (≈ 1.67 µM)
MIC50 (Clostridium perfringens [6]): 0.06 µg/mL (≈ 0.2 µM)
MIC90 (Clostridium perfringens [6]): 0.125 µg/mL (≈ 0.418 µM)
MIC [7]: ≤ 0.016 µg/mL
MIC50 [7]: ≤ 0.016 µg/mL
MIC90 [7]: 0.03 µg/mL (≈ 0.1 µM)
MIC50 [8]: 0.03 µg/mL (≈ 0.1 µM)
MIC90 [8]: 0.03 µg/mL (≈ 0.1 µM)
Activity (Clostridium perfringens [9]): 99%
MIC [10]: 0.125 µg/mL (≈ 0.418 µM)
MIC (Clostridium cadaveris): 0.125 µg/mL (≈ 0.418 µM)
MIC50 (Fusobacterium varium): 1 µg/mL (≈ 3.34 µM)
MIC90 (Fusobacterium varium): 1 µg/mL (≈ 3.34 µM)
MIC (Clostridioides difficile [11]): 4 µg/mL (≈ 13.4 µM)
Activity (Bacteroides fragilis [12]): 99%
MIC50 (Prevotella bivia): 0.03 µg/mL (≈ 0.1 µM)
MIC90 (Prevotella bivia): 0.06 µg/mL (≈ 0.2 µM)
MIC (Clostridium perfringens [13]): 0.06 µg/mL (≈ 0.2 µM)
MIC50 (Fusobacterium mortiferum): 1 µg/mL (≈ 3.34 µM)
MIC90 (Fusobacterium mortiferum): 1 µg/mL (≈ 3.34 µM)
MIC (Porphyromonas levii): ≤ 0.016 µg/mL
MIC [14]: 0.25 µg/mL (≈ 0.835 µM)
MIC50 (Bacteroides fragilis [15]): 0.125 µg/mL (≈ 0.418 µM)
MIC90 (Bacteroides fragilis [15]): 0.25 µg/mL (≈ 0.835 µM)
MIC50 (Fusobacterium nucleatum [16]): 0.03 µg/mL (≈ 0.1 µM)
MIC90 (Fusobacterium nucleatum [16]): 0.03 µg/mL (≈ 0.1 µM)
MIC (Anaerococcus prevotii): ≤ 0.016 µg/mL
Activity (Clostridium perfringens [17]): 90%
Activity (Clostridioides difficile [18]): 90%

C[C@@H](O)[C@H]1C(=O)N2C(C(=O)O)=C(S[C@@H]3CN[C@H](CNS(N)(=O)=O)C3)[C@H](C)[C@H]12 [DORIPENEM]
MIC ([Clostridium] innocuum): 1 µg/mL (≈ 2.38 µM)
MIC50 ([Clostridium] innocuum): 1 µg/mL (≈ 2.38 µM)
MIC50 (Prevotella intermedia): 0.03 µg/mL (≈ 0.0713 µM)
MIC90 (Prevotella intermedia): 0.125 µg/mL (≈ 0.297 µM)
Activity [1]: 90%
MIC [2]: ≤ 0.016 µg/mL
MIC50 [2]: ≤ 0.016 µg/mL
MIC90 [2]: 0.25 µg/mL (≈ 0.595 µM)
Activity (Finegoldia magna): inactive
MIC (Fusobacterium nucleatum [3]): 0.016 µg/mL (≈ 0.038 µM)
MIC [4]: ≤ 0.016 µg/mL
MIC50 (Prevotella disiens): 0.06 µg/mL (≈ 0.143 µM)
MIC90 (Prevotella disiens): 0.125 µg/mL (≈ 0.297 µM)
MIC [5]: 0.25 µg/mL (≈ 0.595 µM)
MIC50 [5]: 0.25 µg/mL (≈ 0.595 µM)
MIC90 [5]: 0.5 µg/mL (≈ 1.19 µM)
MIC50 (Clostridium perfringens [6]): 0.03 µg/mL (≈ 0.0713 µM)
MIC90 (Clostridium perfringens [6]): 0.03 µg/mL (≈ 0.0713 µM)
MIC [7]: ≤ 0.016 µg/mL
MIC50 [7]: ≤ 0.016 µg/mL
MIC90 [7]: 0.03 µg/mL (≈ 0.0713 µM)
MIC50 [8]: 0.03 µg/mL (≈ 0.0713 µM)
MIC90 [8]: 0.06 µg/mL (≈ 0.143 µM)
Activity (Clostridium perfringens [9]): 99%
MIC [10]: 0.03 µg/mL (≈ 0.0713 µM)
MIC (Clostridium cadaveris): 0.03 µg/mL (≈ 0.0713 µM)
MIC50 (Fusobacterium varium): 0.125 µg/mL (≈ 0.297 µM)
MIC90 (Fusobacterium varium): 0.125 µg/mL (≈ 0.297 µM)
MIC (Clostridioides difficile [11]): 1 µg/mL (≈ 2.38 µM)
Activity (Bacteroides fragilis [12]): 99%
MIC (Prevotella bivia): 0.06 µg/mL (≈ 0.143 µM)
MIC50 (Prevotella bivia): 0.06 µg/mL (≈ 0.143 µM)
MIC90 (Prevotella bivia): 0.125 µg/mL (≈ 0.297 µM)
MIC (Clostridium perfringens [13]): 0.03 µg/mL (≈ 0.0713 µM)
MIC50 (Fusobacterium mortiferum): 0.25 µg/mL (≈ 0.595 µM)
MIC90 (Fusobacterium mortiferum): 1 µg/mL (≈ 2.38 µM)
MIC (Porphyromonas levii): 0.03 µg/mL (≈ 0.0713 µM)
MIC [14]: 0.25 µg/mL (≈ 0.595 µM)
MIC50 (Bacteroides fragilis [15]): 0.25 µg/mL (≈ 0.595 µM)
MIC90 (Bacteroides fragilis [15]): 1 µg/mL (≈ 2.38 µM)
MIC (Fusobacterium nucleatum [16]): ≤ 0.016 µg/mL
MIC50 (Fusobacterium nucleatum [16]): ≤ 0.016 µg/mL
MIC90 (Fusobacterium nucleatum [16]): 0.03 µg/mL (≈ 0.0713 µM)
MIC (Anaerococcus prevotii): 0.03 µg/mL (≈ 0.0713 µM)
Activity (Clostridium perfringens [17]): 90%
Activity (Clostridioides difficile [18]): 90%
